Test results published in ChEMBL document CHEMBL2331496 (Eur J Med Chem, 2013).
The source made the active and inactive calls. The rule behind the calls is not given here.

What was measured:
[1] = system: Human immunodeficiency virus 1; assay: Antiviral activity against HIV1 NL4.3 infected in 293T cells assessed as acentric core at 5 ug/ml after 2 days by electron microscopic analysis; type: functional, organism-based
[2] = system: Human immunodeficiency virus 1; assay: Antiviral activity against HIV1 NL4.3 infected in 293T cells assessed as spherical core at 5 ug/ml after 2 days by electron microscopic analysis; type: functional, organism-based
[3] = system: Human immunodeficiency virus 1; assay: Antiviral activity against HIV1 NL4.3 infected in 293T cells assessed as aberrant core at 5 ug/ml after 2 days by electron microscopic analysis; type: functional, organism-based
[4] = system: 293T; assay: Inhibition of HIV1 NL4.3 CA-SP1 cleavage infected in 293T cells after 2 days by Western blot analysis; type: cell-based; details: Human immunodeficiency virus 1
[5] = Selectivity index, ratio of CC50 for human MAGIC-5B cells to IC50 for HIV1 NL4.3; type: functional
[6] = Cytotoxicity against human MAGIC-5B cells after 48 hrs by MTT assay; type: cell-based
[7] = system: Human immunodeficiency virus 1; assay: Antiviral activity against HIV1 NL4.3 infected in MAGIC-5B cells after 48 hrs by beta-galactosidase reporter gene assay; type: functional, organism-based; details: Human immunodeficiency virus 1, NL4.3, 48 h
In short: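 MAGIC-5B indicator cells (beta-galactosidase under the HIV-1 LTR), 8×10^4 per well, were exposed to these supernatants. After 48 h, ONPG hydrolysis was read in lysates and normalised to total protein.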

[8] = system: Human immunodeficiency virus 1; assay: Binding affinity to HIV1 NL4.3 CA-SP1 at 550 uM by chemical shift pertubation NMR analysis
In short: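 2D 1H-1H NOESY of CA-SP1-NC peptide (250 uM) with and without ligand (550 uM). pH 3.8 in H2O/TFE 70/30 (to prevent aggregation) with 1% DMSO-d6. Spectral width 5296.6 Hz, excitation-sculpting water suppression, 250 ms NOE mixing time. Chemical-shift perturbation of the wild-type junction plotted per residue.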

[9] = Ratio of compound selectivity index to bevirimat selectivity index for HIV1 NL4.3 over human MAGIC-5B cells
[10] = system: Human immunodeficiency virus; assay: Antiviral activity against HIV infected in H9 cells; type: functional, organism-based; details: Human immunodeficiency virus 1, H9

Row | Structure (SMILES) | Activity [1] | Activity [2] | Activity [3] | inhibition [4] | Ratio CC50/IC50 [5] | CC50 at 48 h [6] [µM] | IC50 [7] [µM] | Activity [8] | Ratio [9] | EC50 [10] [µM]
1 | C=C(C)[C@@H]1CC[C@]2(C(=O)O)CC[C@]3(C)[C@H](CC[C@@H]4[C@@]5(C)CC[C@H](O)C(C)(C)[C@@H]5CC[C@]43C)[C@@H]12 [BETULINIC ACID] | inactive | inactive | inactive | inactive | 0.85 | 4.52 | 5.32 |  |  | 
2 | C=C(C)[C@@H]1CC[C@]2(C(=O)NCCN)CC[C@]3(C)[C@H](CC[C@@H]4[C@@]5(C)CC[C@H](OC(=O)CC(C)(C)C(=O)O)C(C)(C)[C@@H]5CC[C@]43C)[C@@H]12 | Active | Active | Active | Active | 2118.75 | 33.9 | 0.016 | Active | 2 | 
3 | C=C(C)[C@@H]1CC[C@]2(C(=O)NCC(=O)O)CC[C@]3(C)[C@H](CC[C@@H]4[C@@]5(C)CC[C@H](OC(=O)CC(C)(C)C(=O)O)C(C)(C)[C@@H]5CC[C@]43C)[C@@H]12 | Active | Active | Active | Active | 309.37 | 49.5 | 0.16 |  |  | 
4 | C=C(C)[C@@H]1CC[C@]2(C(=O)N[C@@H](CCCCNC(=O)OC(C)(C)C)C(=O)O)CC[C@]3(C)[C@H](CC[C@@H]4[C@@]5(C)CC[C@H](OC(=O)CC(C)(C)C(=O)O)C(C)(C)[C@@H]5CC[C@]43C)[C@@H]12 | Active | Active | Active | Active | 199.41 | 33.9 | 0.17 |  |  | 
5 | C=C(C)[C@@H]1CC[C@]2(C(=O)O)CC[C@]3(C)[C@H](CC[C@@H]4[C@@]5(C)CC[C@H](OC(=O)CC(C)(C)C(=O)O)C(C)(C)[C@@H]5CC[C@]43C)[C@@H]12 [BEVIRIMAT] | Active | Active | Active | Active |  |  |  |  |  | > 0.00035
6 | C=C(C)[C@@H]1CC[C@]2(C(=O)NCCC(=O)O)CC[C@]3(C)[C@H](CC[C@@H]4[C@@]5(C)CC[C@H](OC(=O)CC(C)(C)C(=O)O)C(C)(C)[C@@H]5CC[C@]43C)[C@@H]12 | Active | Active | Active | Active | 411.01 | 48.5 | 0.118 |  |  | 
7 | C=C(C)[C@@H]1CC[C@]2(C(=O)N[C@@H](CCCCN)C(=O)O)CC[C@]3(C)[C@H](CC[C@@H]4[C@@]5(C)CC[C@H](OC(=O)CC(C)(C)C(=O)O)C(C)(C)[C@@H]5CC[C@]43C)[C@@H]12 | inactive | inactive | inactive | inactive | 11.24 | 48.7 | 4.33 |  |  | 
